A short description of experiment [1]: Displacement of [3H]flumazenil from bovine brain cortex GABAA/Bz receptor. More on the design: species or system Bos taurus. The procedure, abridged:
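Bovine cerebral cortex membranes in 50 mM Tris-citrate pH 7.4, [3H]Ro 15-1788 (70.8 Ci/mmol) as radioligand. […] At least six concentrations used, curve-fitted, Ki by Cheng–Prusoff; means ± SEM of five determinations in triplicate.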
On the technique in general: In a radioligand displacement assay an active substance lowers the binding of a labelled ligand.

For experiment [2], the target named is GABA-A receptor; alpha-1/beta-2/gamma-2 (Rattus norvegicus, UniProt P18508+P62813+P63138). Nature of the experiment: Displacement of [3H]Ro15-1788 from rat recombinant GABA alpha-1-beta-2-gamma-2 receptor expressed in HEK293 cells. Type of experiment: cell-based. The procedure, abridged: (§1)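 Crude membranes from clonal mammalian cells expressing recombinant subtypes, grown in MEM/EBSS with 10% FCS at 37 °C, 5% CO2. Membranes resuspended in 10 mM potassium phosphate pH 7.4 with 100 mM KCl. Ki from three independent experiments run in triplicate, means ± SEM.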
Sequence of GABA-A receptor; alpha-1/beta-2/gamma-2 (P18508 whole entry): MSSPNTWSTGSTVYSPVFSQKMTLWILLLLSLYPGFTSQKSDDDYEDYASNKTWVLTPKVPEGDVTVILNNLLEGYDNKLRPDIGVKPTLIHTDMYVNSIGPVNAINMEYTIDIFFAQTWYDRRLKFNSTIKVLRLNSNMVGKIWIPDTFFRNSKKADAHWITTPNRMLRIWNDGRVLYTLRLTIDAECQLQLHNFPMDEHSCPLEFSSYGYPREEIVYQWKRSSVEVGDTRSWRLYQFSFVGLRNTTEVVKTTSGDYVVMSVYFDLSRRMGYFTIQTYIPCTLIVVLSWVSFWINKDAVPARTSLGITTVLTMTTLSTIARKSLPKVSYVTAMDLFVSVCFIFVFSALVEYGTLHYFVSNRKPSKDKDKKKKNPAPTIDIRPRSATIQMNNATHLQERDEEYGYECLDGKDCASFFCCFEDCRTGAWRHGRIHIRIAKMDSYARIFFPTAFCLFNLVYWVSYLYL
Sequence of GABA-A receptor; alpha-1/beta-2/gamma-2 (P62813 whole entry): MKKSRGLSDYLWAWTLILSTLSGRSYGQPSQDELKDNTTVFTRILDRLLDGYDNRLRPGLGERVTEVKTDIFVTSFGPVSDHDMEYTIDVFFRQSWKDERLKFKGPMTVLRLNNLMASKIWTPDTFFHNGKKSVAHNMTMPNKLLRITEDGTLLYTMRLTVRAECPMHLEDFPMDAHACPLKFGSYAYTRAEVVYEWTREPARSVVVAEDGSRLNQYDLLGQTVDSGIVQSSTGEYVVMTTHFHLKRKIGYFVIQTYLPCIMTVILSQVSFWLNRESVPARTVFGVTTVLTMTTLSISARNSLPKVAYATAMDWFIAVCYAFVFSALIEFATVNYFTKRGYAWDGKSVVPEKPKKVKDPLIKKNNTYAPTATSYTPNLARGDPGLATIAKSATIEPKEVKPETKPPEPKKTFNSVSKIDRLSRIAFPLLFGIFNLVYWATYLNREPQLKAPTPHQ
Sequence of GABA-A receptor; alpha-1/beta-2/gamma-2 (P63138 whole entry): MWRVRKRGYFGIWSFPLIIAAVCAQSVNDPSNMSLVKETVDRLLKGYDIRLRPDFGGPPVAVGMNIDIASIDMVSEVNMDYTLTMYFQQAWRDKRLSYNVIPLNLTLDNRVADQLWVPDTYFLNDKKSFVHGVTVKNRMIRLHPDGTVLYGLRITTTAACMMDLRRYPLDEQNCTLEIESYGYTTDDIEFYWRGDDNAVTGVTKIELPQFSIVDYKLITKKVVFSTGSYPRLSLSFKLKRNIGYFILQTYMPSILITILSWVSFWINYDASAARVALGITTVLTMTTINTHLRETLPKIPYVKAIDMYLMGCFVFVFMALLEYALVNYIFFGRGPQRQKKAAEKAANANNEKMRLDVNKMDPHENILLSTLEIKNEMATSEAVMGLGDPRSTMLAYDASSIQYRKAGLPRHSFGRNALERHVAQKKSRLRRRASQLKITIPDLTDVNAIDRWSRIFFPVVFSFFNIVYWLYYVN

Experiment [3] has as its system Mus musculus. Nature of the experiment: Effect on learning and memory performance in CD1 Albino mouse assessed as cognition enhancement at 3 mg/kg, po. The class given is functional, organism-based. Set-up: dose 3 mg/kg. In outline: (§2)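 Passive avoidance test in male CD-1 mice dosed po 30 min before training, with retention tested 24 h later. Read-out was the difference in latency (s) to enter the dark compartment between training and retention. Means ± SEM of 9–10 mice; ANOVA with Fischer's test.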

Experiment [4] concerns Mus musculus. Nature of the experiment: Effect on motor coordination in CD1 Albino mouse assessed as number of falls in 30 secs at 10 mg/kg, po […] by rotarod test relative to control. The class given is functional. A general note: In the rotarod test animals must keep their balance on a rotating rod.
The subject of experiment [5] is Mus musculus. The experiment can be described thus: Anticonvulsant activity against pentylenetetrazole-induced seizure in CD1 Albino mouse at 3 mg/kg, po. Type of experiment: functional. In outline:
(§3)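 Male CD-1 mice (22–24 g) dosed po in 1% carboxymethylcellulose (10 ml/kg); PTZ 90 mg/kg sc given 30 min later. Occurrence of clonic generalized convulsions noted over 30 min and expressed as percent of animals protected; latency (s) also recorded. Means ± SEM; ANOVA with Scheffe post-hoc test, Student's two-tailed t-test for pairs of means.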

Experiment [6] relates to Mus musculus. Nature of the experiment: Effect on motor coordination in CD1 Albino mouse assessed as number of falls in 30 secs at 30 mg/kg, po […] by rotarod test relative to control. Type of experiment: functional.
In experiment [7] the target is GABA-A receptor alpha-5/beta-2/gamma-2 (Rattus norvegicus). The experiment can be described thus: Displacement of [3H]Ro-151788 from rat recombinant GABA alpha-5-beta-2-gamma-2 receptor expressed in HEK293 cells.
For experiment [8], the system named is Mus musculus. The experiment can be described thus: Effect on learning and memory performance in CD1 Albino mouse assessed as cognition enhancement at 10 mg/kg, po. The class given is functional, organism-based. More on the design: dose 10 mg/kg. The procedure, abridged: as §2
Experiment [9] has as its target GABA A receptor alpha-3/beta-2/gamma-2 (Rattus norvegicus, UniProt P18508+P20236+P63138). The experiment can be described thus: Displacement of [3H]Ro15-1788 from rat recombinant GABA alpha-3-beta-2-gamma-2 receptor expressed in HEK293 cells. The class given is cell-based. In outline:
as §1

Experiment [10] relates to Mus musculus. The experiment can be described thus: Anticonvulsant activity against pentylenetetrazole-induced seizure in CD1 Albino mouse assessed as latency at 3 mg/kg, po. The class given is functional. In outline:
as §3

The subject of experiment [11] is Mus musculus. The experiment can be described thus: Anticonvulsant activity against pentylenetetrazole-induced seizure in CD1 Albino mouse at 10 mg/kg, po. Type of experiment: functional. The procedure, abridged:
as §3

The species entered for experiment [12] is Mus musculus. The experiment can be described thus: Anxiogenic-like effect in CD1 Albino mouse assessed as decrease in time spent in light compartment in light-dark box test. The class given is functional, organism-based. The procedure, abridged: (§4)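 Light/dark box test in male CD-1 mice dosed 30 min beforehand in 1% CMC vehicle. Number of transfers between compartments and time spent in the illuminated side counted over 5 min. Statistics by ANOVA with Fischer's test versus controls.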

For experiment [13], the system named is Mus musculus. The experiment can be described thus: Effect on motor coordination in CD1 Albino mouse assessed as number of falls in 30 secs at 3 mg/kg, po […] by rotarod test relative to control. Type of experiment: functional.
Experiment [14] concerns Mus musculus. The experiment can be described thus: Decrease in ethanol-induced sleeping time in CD1 Albino mouse at 10 mg/kg, po relative to control. The class given is functional, organism-based. More on the design: dose 10 mg/kg. In outline: (§5)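 Male CD-1 mice given drug po in 1% CMC, then ethanol 4 g/kg ip 30 min later. Sleep time taken as duration of loss of righting reflex, capped at 210 min. Means ± SEM of 5–16 mice; ANOVA with Fischer's test versus controls.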

The subject of experiment [15] is Mus musculus. Nature of the experiment: Anxiogenic-like effect in CD1 Albino mouse assessed as decrease in number of transfers from one compartment to another at 10 mg/kg in light-dark box test. Type of experiment: functional, organism-based. Set-up: dose 10 mg/kg. In outline:
as §4

In experiment [16] the test system is Mus musculus. Nature of the experiment: Anticonvulsant activity against pentylenetetrazole-induced seizure in CD1 Albino mouse at 30 mg/kg, po. Type of experiment: functional. In outline:
as §3

Experiment [17] has as its system Mus musculus. The experiment can be described thus: Decrease in ethanol-induced sleeping time in CD1 Albino mouse at 3 mg/kg, po relative to control. Type of experiment: functional, organism-based. More on the design: dose 3 mg/kg. In outline: as §5

Each structure is given as a SMILES string. The source made the active and inactive calls. The rule behind the calls is not given here.

Ki and Activity data for 31 compounds are collected here from ChEMBL document CHEMBL1142927, “Novel 3-iodo-8-ethoxypyrazolo[5,1-c][1,2,4]benzotriazine 5-oxide as promising lead for design of alpha5-inverse agonist useful tools for therapy of mnemonic damage” (Bioorg Med Chem, 2007).

Broadly, the Ki is the equilibrium dissociation constant of an inhibitor or competing ligand from its target.

Sequence of GABA A receptor alpha-3/beta-2/gamma-2 (P18508 whole entry): as the sequence (P18508 whole entry) above
Sequence of GABA A receptor alpha-3/beta-2/gamma-2 (P20236 whole entry): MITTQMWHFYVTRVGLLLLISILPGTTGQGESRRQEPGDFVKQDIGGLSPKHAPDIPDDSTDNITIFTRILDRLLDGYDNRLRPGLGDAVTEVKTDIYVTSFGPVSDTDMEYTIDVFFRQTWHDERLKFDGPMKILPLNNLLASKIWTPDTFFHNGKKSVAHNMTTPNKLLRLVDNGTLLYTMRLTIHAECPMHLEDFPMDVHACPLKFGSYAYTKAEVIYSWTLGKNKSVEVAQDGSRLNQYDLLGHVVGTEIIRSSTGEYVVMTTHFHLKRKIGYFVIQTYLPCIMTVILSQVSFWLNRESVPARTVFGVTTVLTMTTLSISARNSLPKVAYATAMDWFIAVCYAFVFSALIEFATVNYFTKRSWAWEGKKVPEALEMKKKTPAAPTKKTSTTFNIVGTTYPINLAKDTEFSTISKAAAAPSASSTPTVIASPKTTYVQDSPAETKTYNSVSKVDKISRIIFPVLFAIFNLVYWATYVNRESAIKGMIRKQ
Sequence of GABA A receptor alpha-3/beta-2/gamma-2 (P63138 whole entry): as the sequence (P63138 whole entry) above

`Cc1ccc2c(c1)n1ncc(Cl)c1n[n+]2[O-]` gave a Ki in [1] of 196 nM.
The same measure, in the same setting: to `CCOc1ccc2n[n+]([O-])c3c(Br)cnn3c2c1` belongs 15.6 nM; to `CCOc1ccc2c(c1)n1ncc(Br)c1n[n+]2[O-]`, 36.9 nM; to `CC(C)Oc1ccc2c(c1)n1ncc(I)c1n[n+]2[O-]`, 42 nM.
In experiment [1], `CN(C)CCOc1ccc2c(c1)n1ncc(I)c1n[n+]2[O-]` returned a Ki of 233 nM.
Same read-out and setting: for `[O-][n+]1nc2c(I)cnn2c2cc(OCC3CC3)ccc21` the value was 7.6 nM; for `CCCCOc1ccc2c(c1)n1ncc(I)c1n[n+]2[O-]`, 5.4 nM.
The same measure, in the same setting: to `[O-][n+]1nc2c(Cl)cnn2c2cc(I)ccc21` belongs 202 nM.
Consider `CCCCCOc1ccc2c(c1)n1ncc(I)c1n[n+]2[O-]`, for which the Ki in experiment [1] came out at 6.5 nM.
For `[O-][n+]1nc2c(Br)cnn2c2cc(Br)ccc21`, the affinity in [1], expressed as Ki, was 73 nM.
Turning to `[O-][n+]1nc2c(I)cnn2c2cc(Br)ccc21`, affinity in experiment [1] was put at a Ki of 14 nM.
Still for that read-out and setting: for `[O-][n+]1nc2c(Cl)cnn2c2cc(Cl)ccc21` the value was 374 nM.
Take `CCCOc1ccc2c(c1)n1ncc(I)c1n[n+]2[O-]`: the Ki in experiment [1] came out at 12 nM.
The same measure, in the same setting: for `[O-][n+]1nc2c(Cl)cnn2c2cc(Br)ccc21` the value was 332 nM.
Still for that read-out and setting: for `Cc1ccc2c(c1)n1ncc(Br)c1n[n+]2[O-]` the value was 53.2 nM.
Consider `CCOc1ccc2n[n+]([O-])c3c(I)cnn3c2c1`, for which the Ki came out at 1.7 nM in experiment [1], 2.6 nM in experiment [2], 70 nM in [7] and 12.3 nM in [9]. Also, the outcome with Mus musculus [3], in the experiment with Mus musculus [8] and in the experiment listed under Mus musculus [12] was Active. In addition, the Activity was 0.4 in the experiment with Mus musculus [4]; 0% with Mus musculus [5]; 0.6 in the experiment with Mus musculus [6]; 293.4 s with Mus musculus [10]; 12.5% in the experiment on Mus musculus [11].
`CN1C(=O)CN=C(c2ccccc2)c2cc(Cl)ccc21` [DIAZEPAM] came in with a Ki in [1] of 10 nM. The Activity stood at 1.2 with Mus musculus [13] and 100% in the experiment with Mus musculus [5].
Consider `[O-][n+]1nc2c(I)cnn2c2cc(OCCCl)ccc21`, for which the Ki in experiment [1] was 62 nM.
The same measure, in the same setting: to `CCOc1ccc2c(c1)n1ncc(Cl)c1n[n+]2[O-]` belongs 160 nM; to `C#CCOc1ccc2c(c1)n1ncc(I)c1n[n+]2[O-]`, 0.8 nM.
Regarding `CCOc1ccc2c(c1)n1ncc(I)c1n[n+]2[O-]`, the outcome with Mus musculus [14], with Mus musculus [3], with Mus musculus [15], with Mus musculus [8], in the experiment listed under Mus musculus [12] and in the experiment with Mus musculus [17] was Active. Further, the Ki in experiment [1] came out at 4.8 nM; in experiment [2], 4.1 nM; in experiment [7] it was 99 nM; in [9], 34 nM. In addition, the Activity was 0.2 in the experiment on Mus musculus [4]; 0.2 with Mus musculus [13]; 10% in the experiment with Mus musculus [5]; 0.2 in the experiment on Mus musculus [6]; 0% with Mus musculus [16]; 0% in the experiment with Mus musculus [11].
For the compound `[O-][n+]1nc2c(I)cnn2c2cc(O)ccc21`, in experiment [1], affinity was put at a Ki of 1700 nM.
The same measure, in the same setting: for `COCCOc1ccc2c(c1)n1ncc(I)c1n[n+]2[O-]` the value was 37 nM.
Compound `[O-][n+]1nc2c(Br)cnn2c2cc(I)ccc21` showed an inhibitory constant (Ki) in experiment [1] of 81 nM.
`CCOc1ccc2nnc3c(I)cnn3c2c1`: the Ki in [1] was determined as 18 nM; in experiment [2] it was 13.8 nM; in experiment [7], 95 nM; in [9], 133 nM. Also, the Activity is reported as 0.7 with Mus musculus [4]; 0.3 with Mus musculus [13]; 0% in the experiment on Mus musculus [5]; 237.7 s with Mus musculus [10]; 0% in the experiment with Mus musculus [16]; 0% with Mus musculus [11].
Consider `[O-][n+]1nc2c(Br)cnn2c2cc(Cl)ccc21`, for which, in experiment [1], the Ki came to 120 nM.
Take `Clc1ccc2nnc3c(I)cnn3c2c1`: affinity in experiment [1] was put at a Ki of 22.8 nM.
`CSc1ccc2c(c1)n1ncc(I)c1n[n+]2[O-]`: affinity in experiment [1] was put at a Ki of 15.8 nM.
Turning to `Cc1ccc2c(c1)n1ncc(I)c1n[n+]2[O-]`, the Ki in experiment [1] stood at 12 nM.
As to `[O-][n+]1nc2c(I)cnn2c2cc(I)ccc21`, the Ki in [1] is 14 nM.
Still for that read-out and setting: for `COc1ccc2c(c1)n1ncc(I)c1n[n+]2[O-]` the value was 13.5 nM.
